Measured values published in PubChem BioAssay.
Results filed as inconclusive are left out.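 How the source made its calls, unless noted: active means RAM network inhibition above 8.4% in each of two replicates, 3 SD over the compound average; inconclusive means above 8.4% inhibition in only one replicate; inactive means 8.4% inhibition or less in each replicate.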

What was measured:
[1] = S. cerevisiae growth inhibition in permissive medium (OD615), pilot counter-assay for S. cerevisiae lifespan shortening project, permissive growth control (AID 705;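 active means growth inhibition above 25% in both replicates, a cutoff set 3 SD above the mean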); conditions: OD615, 24 h, at 10 µM, stronger effect = higher value
In short: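 Material: engineered DeaD yeast; compound dosing: one dose 10 µM, DMSO 0.25% final; measure: yeast growth inhibition indicated by reduced 24 h OD615; detection: OD615 turbidity read; incubation: cells pre-grown 4 h, then 24 h compound exposure, 30 °C humidified; medium: permissive synthetic complete medium with raffinose and galactose carbon sources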

[2] = S. cerevisiae growth inhibition in restrictive medium, OD615, pilot screen, restrictive growth control, yeast lifespan reduction project (AID 706;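 active means growth inhibition above a set limit, 3 SD over mean compound inhibition, in both replicates, cut at about 43% in these data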;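 further: modified DeaD lifespan yeast strain shifted to restrictive glucose medium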); conditions: OD615, 48 h, at 10 µM, stronger effect = higher value
In short: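 material = engineered S. cerevisiae DeaD strain | medium = glucose-based CSMM-D restrictive medium | times = 4 h pre-incubation, 48 h exposure at 30 °C | technique = OD615 absorbance reading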

[3] = doxorubicin toxicity protection in MRP-1 cells – H69AR cells, CellTiter-Glo, duplicate, MRP-1 activator project, pilot screen (AID 807;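 active means viability increase at or above a cutoff of the median across tested compounds plus 3 SD, cut at about 8.5% in these data, passing the limit was not always enough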;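 further: compound pretreatment 18-22 h then 72 h combined with doxorubicin; 0% = doxorubicin alone and 100% = vehicle without doxorubicin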); conditions: H69AR viability with doxorubicin, CellTiter-Glo luminescence; at 10 µM; stronger effect = higher value
[4] = viability of HCT116 without oncogenic beta-catenin – human colon tumor cells, pilot screen (AID 823;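 active means cell viability at or below a set limit in both duplicate runs, the limit being the all-compound median minus 4 SD, cut at about 23% in these data, passing the limit was not always enough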;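 further: 0% = wells killed by 20 µM Hyamine and 100% = untreated DMSO cell wells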); conditions: HCT116 beta-catenin knockout viability, CellTiter-Glo, 60 h; at 10 µM; stronger effect = lower value
[5] = viability of PTEN-null HCT116 cells – cell-based, HCT116 clonal line, CellTiter-Glo, pilot screen (AID 824;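 active means viability at or below 27.92% in each of two runs, the all-compound median minus 4 SD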;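 further: 0% = 20 µM Hyamine control and 100% = vehicle cell control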); conditions: HCT116 PTEN-deleted viability, 60 h, at 10 µM, stronger effect = lower value
[6] = RAM pathway blockade in budding yeast – dse1pr::URA3 reporter, 5-FOA selection, pilot screen (AID 869;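 active means inhibition over a set limit, the all-compound mean plus 3 SD, in both replicate runs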;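 further: 0% = DMSO wells with no growth and 100% = 10 µM 1-NA-PP1 with full growth; RAM network block rescues cells from 5-FOA so hits raise OD615 growth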); conditions: S. cerevisiae dse1pr::URA3 5-FOA growth, OD615, 2 d; at 10 µM; stronger effect = higher value; strain carries analog-sensitive mutant Cbk1 kinase
[7] = RAM signaling pathway blockade in yeast – S. cerevisiae, Pdr1DBD-CYC8 efflux-inhibited sensitized strain, primary screen (AID 1298);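 further: 0% = DMSO untreated cells without growth and 100% = 10 µM 1-NA-PP1 full growth; higher means more yeast growth rescued from 5-FOA killing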; conditions: S. cerevisiae cbk1-as DSE1-URA3 strain, 5-FOA growth OD615, 2 d; at 50 µM; stronger effect = higher value

OCCCc1nc2n(n1)C(c1cccs1)C=C(c1ccccc1)N2 (configuration not stated)
inactive: growth inhibition [1] -17.7% | growth inhibition [2] -5.79% | viability increase [3] -4.73% | viability [4] 83.6% | viability [5] 84.7% | inhibition [6] 3.25% | RAM network inhibition [7] 3.92%

Cc1ccc(Cl)cc1N1CCN(C(=O)CCC(=O)O)CC1
inactive: growth inhibition [1] -10.9% | growth inhibition [2] -29.2% | viability increase [3] -1.08% | viability [4] 95.6% | viability [5] 91.3% | inhibition [6] 1.51% | RAM network inhibition [7] 2.18%

CC(=O)N1CSCC1C(=O)N1CCN(c2ccc(N3CCOCC3)nn2)CC1 (configuration not stated)
inactive: growth inhibition [1] 5.2% | growth inhibition [2] 12.4% | viability increase [3] -0.66% | viability [4] 103% | viability [5] 95.1% | inhibition [6] 1.55% | RAM network inhibition [7] 0.26%

COC(=O)Cn1c(=NC(=O)C2CC2)sc2c(C)cc(C)cc21
inactive: growth inhibition [1] -12.3% | growth inhibition [2] -19% | viability increase [3] -2.07% | viability [4] 92.9% | viability [5] 91.4% | inhibition [6] 0.27% | RAM network inhibition [7] 4.34%

Cc1nnc(NC(=O)CSC2CCCCC2)s1
inactive: growth inhibition [1] 3.88% | growth inhibition [2] 17.7% | viability increase [3] -0.77% | viability [4] 105% | viability [5] 97.9% | inhibition [6] 1.1% | RAM network inhibition [7] 2.15%

Cn1c(NC(=O)Cc2cccs2)cc(=O)n(C)c1=O
inactive: growth inhibition [1] 5.64% | growth inhibition [2] 5.55% | viability increase [3] -0.45% | viability [4] 105% | viability [5] 101% | inhibition [6] 1.26% | RAM network inhibition [7] -2.37%

CN(C)S(=O)(=O)c1ccc(NC(=O)C2COc3ccccc3O2)cc1 (configuration not stated)
inactive: growth inhibition [1] -9.66% | growth inhibition [2] -10.9% | viability increase [3] 0.49% | viability [4] 90.2% | viability [5] 83.8% | inhibition [6] 1.27% | RAM network inhibition [7] 2.63%

c1ccc2c(c1)[nH]c1nc3nncn3nc12
inactive: growth inhibition [1] -7.18% | growth inhibition [2] -14.9% | viability increase [3] -1.07% | viability [4] 94% | viability [5] 93% | inhibition [6] 1.29% | RAM network inhibition [7] 7.04%

Cc1cc(C(=O)N2CCN(S(C)(=O)=O)CC2)cs1
inactive: growth inhibition [1] -7.07% | growth inhibition [2] -12.8% | viability increase [3] -1.25% | viability [4] 94.5% | viability [5] 88.9% | inhibition [6] 1.6% | RAM network inhibition [7] -0.04%

Cc1onc(-c2ccccc2)c1C(=O)Nc1ccc2c(c1)OCCO2
inactive: growth inhibition [1] -5.44% | growth inhibition [2] -6.46% | viability increase [3] -0.35% | viability [4] 96.6% | viability [5] 94.9% | inhibition [6] 2.96% | RAM network inhibition [7] 2.34%

Cc1c(C(=O)Nc2ccc(F)cc2)oc2ccc(S(=O)(=O)N3CCCC3)cc12
inactive: growth inhibition [1] -14.8% | growth inhibition [2] -6.18% | viability increase [3] -2.04% | viability [4] 101% | viability [5] 96% | inhibition [6] 3.88% | RAM network inhibition [7] 3%

O=C(CCc1nc2ccccc2[nH]1)NCc1ccc2c(c1)OCO2
inactive: growth inhibition [1] -8.32% | growth inhibition [2] -4.06% | viability increase [3] -2.13% | viability [4] 97.8% | viability [5] 91.7% | inhibition [6] 2.1% | RAM network inhibition [7] 1.84%

COc1ccc(N2CC(C(=O)NC3CC(C)(C)NC(C)(C)C3)CC2=O)cc1 (configuration not stated)
inactive: growth inhibition [1] -9.42% | growth inhibition [2] -4.41% | viability increase [3] 0.06% | viability [4] 99.8% | viability [5] 104% | inhibition [6] 0.515% | RAM network inhibition [7] 2.14%

CCOC(=O)N1CCN(C(=O)c2ccccc2NC(=O)COc2ccccc2C)CC1
inactive: growth inhibition [1] -9.27% | growth inhibition [2] 3.48% | viability increase [3] -1.77% | viability [4] 86.3% | viability [5] 82.2% | inhibition [6] 1.29% | RAM network inhibition [7] 5.67%

C/C=C/Cn1c(N(C)Cc2ccccc2)nc2c1c(=O)[nH]c(=O)n2C
inactive: growth inhibition [1] -17.4% | growth inhibition [2] -23.1% | viability increase [3] 0.04% | viability [4] 102% | viability [5] 87.6% | inhibition [6] 0.445% | RAM network inhibition [7] 3.49%

Clc1cc(NCc2cccs2)ccc1N1CCOCC1
inactive: growth inhibition [1] -13.5% | growth inhibition [2] -6.34% | viability increase [3] -3.46% | viability [4] 78.9% | viability [5] 92% | inhibition [6] 1.17% | RAM network inhibition [7] 4.21%

NC(=O)c1cc(Cl)cn(-c2ccccc2)c1=O
inactive: growth inhibition [1] -13% | growth inhibition [2] -5.85% | viability increase [3] -0.12% | viability [4] 99.7% | viability [5] 95% | inhibition [6] 1.81% | RAM network inhibition [7] 4.23%

Cn1nc(-c2ccc(Cl)cc2)c2cc(C(=O)N3CCCC3)sc21
inactive: growth inhibition [1] -8.92% | growth inhibition [2] -9.39% | viability increase [3] -2.97% | viability [4] 96.9% | viability [5] 85.7% | inhibition [6] 1.97% | RAM network inhibition [7] 3.39%

Cc1ccc(-n2c(C)cc(C(=O)OCC(=O)N(C)C3CCS(=O)(=O)C3)c2C)cc1 (configuration not stated)
inactive: growth inhibition [1] -15.9% | growth inhibition [2] -17.3% | viability increase [3] -1.95% | viability [4] 91.7% | viability [5] 91.1% | inhibition [6] 0.955% | RAM network inhibition [7] 8.11%

CCOc1ccccc1N(CC)C(=O)Cn1ncc2c(=O)oc3ccccc3c21
inactive: growth inhibition [1] -11.6% | growth inhibition [2] -7.42% | viability increase [3] -1.85% | viability [4] 95.7% | viability [5] 96.2% | inhibition [6] -0.255% | RAM network inhibition [7] 4.3%

O=C1c2oc3ccc(F)cc3c(=O)c2C(c2ccncc2)N1CCN1CCOCC1 (configuration not stated)
inactive: growth inhibition [1] 3.02% | growth inhibition [2] 3.27% | viability increase [3] 0.53% | viability [4] 110% | viability [5] 99.2% | inhibition [6] 1.26% | RAM network inhibition [7] 0.47%

CCOC(=O)C1CCN(C(c2ccc(OC)c(OC)c2)c2sc3nc(C)nn3c2O)CC1 (configuration not stated)
inactive: growth inhibition [1] -3.62% | growth inhibition [2] 9.57% | viability increase [3] -2.25% | viability [4] 95.4% | viability [5] 96.1% | inhibition [6] -0.01% | RAM network inhibition [7] -0.97%

O=C(c1cccc(C(=O)N2CCc3ccccc32)n1)N1CCc2ccccc21
inactive: growth inhibition [1] -9.26% | growth inhibition [2] -3.99% | viability increase [3] -5.2% | viability [4] 83.3% | viability [5] 84.4% | inhibition [6] 0.515% | RAM network inhibition [7] 6.13%

C=CCn1c(CSc2nc3ccccc3s2)nnc1SCC(=O)NCc1ccco1
inactive: growth inhibition [1] 1.06% | growth inhibition [2] 30.4% | viability increase [3] -3.87% | viability [4] 96.6% | viability [5] 90.4% | inhibition [6] 0.105% | RAM network inhibition [7] 2.19%

O=C(Nc1ccc(N2CCOCC2)cc1)NC1CCCCC1
inactive: growth inhibition [1] -0.89% | growth inhibition [2] 1.07% | viability increase [3] -1.27% | viability [4] 103% | viability [5] 101% | inhibition [6] -0.22% | RAM network inhibition [7] 9.28%

COc1cccc(C(=O)Nc2cc(=O)n(C)c(=O)n2C)c1OC
inactive: growth inhibition [1] -1.72% | growth inhibition [2] -6.04% | viability increase [3] -2.46% | viability [4] 105% | viability [5] 98.8% | inhibition [6] 1.94% | RAM network inhibition [7] 1.14%

O=C(OCn1nnc2ccccc2c1=O)c1cccs1
inactive: growth inhibition [1] -7.72% | growth inhibition [2] 2.16% | viability increase [3] -0.21% | viability [4] 103% | viability [5] 95.9% | inhibition [6] 0.24% | RAM network inhibition [7] 3.6%

Cc1occc1C(=O)Nc1nnc(-c2ccncc2)s1
inactive: growth inhibition [1] 4.81% | growth inhibition [2] 5.91% | viability increase [3] -0.28% | viability [4] 100% | viability [5] 104% | inhibition [6] 0.705% | RAM network inhibition [7] -1.3%

Cc1cc(C)n(Cc2ccccc2F)c(=O)c1C#N
inactive: growth inhibition [1] -7.71% | growth inhibition [2] -16.5% | viability increase [3] -1.4% | viability [4] 105% | viability [5] 96.9% | inhibition [6] 0.375% | RAM network inhibition [7] 4.95%

COc1ccc2nc(NC(=O)C3CCCN3S(=O)(=O)c3ccc(C)cc3)sc2c1 (configuration not stated)
inactive: growth inhibition [1] -6.88% | growth inhibition [2] -4% | viability increase [3] -1.48% | viability [4] 69.3% | viability [5] 72% | inhibition [6] 1.23% | RAM network inhibition [7] 6.79%

COC(=O)c1c(-c2ccc(C)cc2)csc1N
inactive: growth inhibition [1] 1.67% | growth inhibition [2] 0.135% | viability increase [3] -3.98% | viability [4] 75.8% | viability [5] 87.8% | inhibition [6] -0.61% | RAM network inhibition [7] -1.79%

CC(C)C(=O)Nc1nnc(-c2ccccc2)o1
inactive: growth inhibition [1] -5.24% | growth inhibition [2] -0.51% | viability increase [3] -2.2% | viability [4] 102% | viability [5] 101% | inhibition [6] 0.64% | RAM network inhibition [7] -0.68%

CCOc1ccc(N2CCCCn3c2nc2c3c(=O)[nH]c(=O)n2C)cc1
inactive: growth inhibition [1] -21.9% | growth inhibition [2] -16.5% | viability increase [3] -1.1% | viability [4] 97.8% | viability [5] 98% | inhibition [6] 1.5% | RAM network inhibition [7] 2.47%

O=C(C1CC(c2ccc(F)cc2)=NO1)N1CCN(c2ccccc2)CC1 (configuration not stated)
inactive: growth inhibition [1] 1.07% | growth inhibition [2] -3.47% | viability increase [3] -0.13% | viability [4] 99.1% | viability [5] 95.6% | inhibition [6] 1.23% | RAM network inhibition [7] 3.67%

COc1ccc(CCC(C(O)C(F)(F)F)S(=O)c2ccccc2)cc1 (configuration not stated)
inactive: growth inhibition [1] -4.67% | growth inhibition [2] -15.5% | viability increase [3] -0.87% | viability [4] 95.4% | viability [5] 101% | inhibition [6] 0.54% | RAM network inhibition [7] 7.13%

O=C(NC1CCS(=O)(=O)C1)C1CCCCN1S(=O)(=O)c1ccc(Cl)cc1 (configuration not stated)
inactive: growth inhibition [1] -5.22% | growth inhibition [2] -3.24% | viability increase [3] -1.52% | viability [4] 95% | viability [5] 90.8% | inhibition [6] 1.53% | RAM network inhibition [7] 2.19%
